Measurements from different studies.
pEC50, pIC50, pKd, pKi: −log10 of the molar value.
MRGPRX2: Mas-related G-protein coupled receptor member X2 (MRGPRX2, Homo sapiens, UniProt Q96LB1)
CYP17A1: Steroid 17-alpha-hydroxylase/17,20 lyase (CYP17A1, Homo sapiens, UniProt P05093)

Compound | target | assay | conditions | quantity | result
Nc1ncc(-c2nc(N3CCOCC3)nc(N3CCOCC3)n2)c(C(F)F)n1 | Phosphatidylinositol 4,5-bisphosphate 3-kinase catalytic subunit alpha isoform (PIK3CA, Homo sapiens, UniProt P42336) | ligand displacement, TR-FRET |  | pIC50 | 7.66
Cc1c(Cc2cccc(N(C)S(=O)(=O)CCCN3CCN(c4ccc(Nc5c(C(N)=O)cnc6ccc(-c7cnc8ccccc8c7)cc56)cc4C(F)(F)F)CC3)c2)c(=O)oc2cc(OC(=O)N(C)C)ccc12 | Dual specificity mitogen-activated protein kinase kinase 1 (MAP2K1, Homo sapiens, UniProt Q02750) | enzyme activity, inhibitor, mobility shift |  | pIC50 | 5.30
NC(=O)[C@@H]1CCCN1C(=O)[C@H](CCC(=O)O)NC(=O)[C@@H]1CCC(=O)N1 | MRGPRX2 | calcium signal, agonist |  | pEC50 | < 4.70
CC(C)=CCc1c(O)cc2c(c1O)C(=O)C[C@@H](c1ccc(O)cc1)O2 | Cytochrome P450 1A1 (CYP1A1, Homo sapiens, UniProt P04798) | enzyme activity, inhibitor, fluorescence | 15 min, pH 7.4 | pKi | 6.23
CC(=O)C1=CC[C@H]2[C@@H]3CCC4=CC(=O)CC[C@]4(C)[C@H]3CC[C@]12C | CYP17A1 | binding, absorbance |  | pKd | 6.27
C/C(=C\[N+](=O)[O-])c1ccccc1 | OYE1 (Saccharomyces pastorianus, UniProt Q02899) | binding, absorbance |  | pKd | 3.77
COC(=O)Nc1nc2cc(C(=O)c3ccc(F)cc3)ccc2[nH]1 | Vascular endothelial growth factor receptor 2 (KDR, Homo sapiens, UniProt P35968) | enzyme activity, inhibitor, TR-FRET |  | pIC50 | 6.33
COc1cc(C(=O)N2CC[C@@H](O)[C@@H](N)C2)cc2nc(-c3cc4ccccc4n3CC3CC3)n(C)c12 | Vasopressin V1a receptor (AVPR1A, Homo sapiens, UniProt P37288) | calcium signal, antagonist, fluorescence |  | pIC50 | 4.60
C[C@@H](O)[C@@H]1NC(=O)[C@H](CCCCN)NC(=O)[C@H](Cc2c[nH]c3ccccc23)NC(=O)[C@H](Cc2ccccc2)NC(=O)[C@H](Cc2ccccc2)NC(=O)[C@H](CC(N)=O)NC(=O)[C@H](CCCCN)NC(=O)[C@@H](NC(=O)[C@@H]2CCCN2)CSSC[C@@H](C(=O)N[C@@H](CCCCN)C(=O)O)NC(=O)[C@H](CO)NC(=O)[C@H](CO)NC(=O)[C@H](Cc2ccccc2)NC1=O | MRGPRX2 | calcium signal, agonist |  | pEC50 | 7.10
C/C=C1\NC(=O)[C@H](C)NC(=O)[C@@H](NC(=O)[C@@H](Cc2ccc(O)cc2)NC(=O)[C@@H](NC(=O)/C(C)=C/C)C(C)C)[C@@H](C)OC(=O)[C@H](CC[S+](C)[O-])NC(=O)[C@@H](CCC(=O)O)NC1=O (stereo partly drawn) | Chymotrypsin-like elastase family member 1 (CELA1, Sus scrofa, UniProt P00772) | enzyme activity, inhibitor, absorbance |  | pIC50 | 5.14
Cc1cc2c(cc1Br)NC(=O)/C2=N/N=C1/C(=O)Nc2cc(Br)c(C)cc21 | Glycogen synthase kinase-3 beta (GSK3B, Homo sapiens, UniProt P49841) | enzyme activity, inhibitor |  | pIC50 | ~10.52
CC(=O)[C@H]1CC[C@H]2[C@@H]3CCC4=CC(=O)CC[C@]4(C)[C@H]3CC[C@]12C | CYP17A1 | binding, absorbance |  | pKd | 6.13
CC(C)C[C@H](NC(=O)[C@H](Cc1ccccc1)NC(=O)c1cnccn1)B(O)O | Cathepsin G (CTSG, Homo sapiens, UniProt P08311) | enzyme activity, inhibitor |  | pIC50 | 4.44
CC[C@H](C)[C@H](NC(=O)[C@@H]1CCCN1C(C)=O)C(=O)N[C@@H](CCC(=O)O)C(=O)N[C@H](C(=O)N[C@@H](CS)C(=O)N[C@@H](CCSC)C(=O)N[C@@H](Cc1ccc(O)cc1)C(=O)N[C@@H](CCCNC(=N)N)C(=O)N[C@@H](CCC(=O)O)C(=O)N1CCC[C@H]1C(N)=O)C(C)C | MRGPRX2 | calcium signal, agonist |  | pEC50 | < 4.70
CCCc1cc(C)[nH]c(=O)c1CNC(=O)c1cc(-c2ccc(N3CCN(CCCCc4cn(CCN5C(=O)\C(=C/C=C/C=C6/N(CCC(=O)OCOC(C)=O)c7ccc(C(=O)OCOC(C)=O)cc7C6(C)C)C(=O)N(CC)C5=O)nn4)CC3)nc2)cc2c1cnn2C(C)C | Histone-lysine N-methyltransferase EZH2 (EZH2, Homo sapiens, UniProt Q15910) | enzyme activity, inhibitor, radiometric |  | pIC50 | 7.68
